Experimental data: ChEMBL document CHEMBL5724801, “EUbOPEN Chemogenomics Library - Multiplex” (2024)
Where “and” joins values, the source holds several entries; their conditions need not be identical. Equal values may be shown once.

Experiments:
Fibroblast = experiment: Multiplex assay against human fibroblast; format: toxicity, cell-based
Summary of the method: (§1)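 Live cells carried four stains from seeding: Hoechst33342, BioTracker Green Microtubule Cytoskeleton Dye, MitoTracker Red and Annexin V Alexa Fluor 680. They were imaged on a CQ1 microscope at 37°C and 5% CO2 after compound addition. Using CellPathfinder machine-learning gating, cells were split into Hoechst high-intensity objects or normal cells, normal cells into healthy, pyknosed or fragmented nuclei, and pyknosed cells into mitotic or apoptotic; tubulin, mitochondrial-mass and membrane-permeability phenotypes are per cents of healthy-nucleus cells.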

HEK-293T = experiment: Multiplex assay against HEK293T; format: toxicity, cell-based; settings: human; summary of the method: as §1
[1] = 12 h, 1 µM, compound concentration 1 uM
[2] = 12 h, 10 µM, compound concentration 10 uM
[3] = 24 h, 1 µM, compound concentration 1 uM
[4] = 24 h, 10 µM, compound concentration 10 uM
[5] = 48 h, 1 µM, compound concentration 1 uM
[6] = 48 h, 10 µM, compound concentration 10 uM

COc1c(C)cc(NC(=O)c2nn(Cc3ccc(F)cc3)c3c2CN(C(=O)c2ccc[nH]2)C[C@]3(C)C(N)=O)cc1C
Population Apoptotic (%) (Fibroblast; [1]): 42% and 46%
Population Fragmented Nuclei (%) (Fibroblast; [1]): 21% and 16%
Population Healthy Nuclei (%) (Fibroblast; [1]): 58% and 51%
Population Hoechst High Intensity Objects (%) (Fibroblast; [1]): 2% and 3%
Population Membrane Permeable-Phenotype (%) (Fibroblast; [1]): 1% and 6%
Population Mitochondria Different-Phenotype (%) (Fibroblast; [1]): 18% and 11%
Population Mitotic Cells (%) (Fibroblast; [1]): 57% and 53%
Population Normal (%) (Fibroblast; [1]): 97% and 96%
Population Pyknosed Nuclei (%) (Fibroblast; [1]): 20% and 31%
Population Tubulin-Different-Phenotype (%) (Fibroblast; [1]): 64% and 72%
Total Cell Count (Fibroblast; [1]): 95 and 86
Population Apoptotic (%) (Fibroblast; [2]): 47% and 52%
Population Fragmented Nuclei (%) (Fibroblast; [2]): 12% and 29%
Population Healthy Nuclei (%) (Fibroblast; [2]): 58% and 38%
Population Hoechst High Intensity Objects (%) (Fibroblast; [2]): 1% and 2%
Population Membrane Permeable-Phenotype (%) (Fibroblast; [2]): 0% and 6%
Population Mitochondria Different-Phenotype (%) (Fibroblast; [2]): 25% and 30%
Population Mitotic Cells (%) (Fibroblast; [2]): 52% and 47%
Population Normal (%) (Fibroblast; [2]): 98% and 97%
Population Pyknosed Nuclei (%) (Fibroblast; [2]): 29% and 32%
Population Tubulin-Different-Phenotype (%) (Fibroblast; [2]): 90%
Total Cell Count (Fibroblast; [2]): 166 and 115
Population Apoptotic (%) (Fibroblast; [3]): 66% and 48%
Population Fragmented Nuclei (%) (Fibroblast; [3]): 25% and 31%
Population Healthy Nuclei (%) (Fibroblast; [3]): 61% and 38%
Population Hoechst High Intensity Objects (%) (Fibroblast; [3]): 3% and 6%
Population Membrane Permeable-Phenotype (%) (Fibroblast; [3]): 1% and 8%
Population Mitochondria Different-Phenotype (%) (Fibroblast; [3]): 17%
Population Mitotic Cells (%) (Fibroblast; [3]): 33% and 51%
Population Normal (%) (Fibroblast; [3]): 96% and 93%
Population Pyknosed Nuclei (%) (Fibroblast; [3]): 12% and 30%
Population Tubulin-Different-Phenotype (%) (Fibroblast; [3]): 45% and 67%
Total Cell Count (Fibroblast; [3]): 96 and 95
Population Apoptotic (%) (Fibroblast; [4]): 65% and 43%
Population Fragmented Nuclei (%) (Fibroblast; [4]): 14% and 30%
Population Healthy Nuclei (%) (Fibroblast; [4]): 64% and 47%
Population Hoechst High Intensity Objects (%) (Fibroblast; [4]): 3% and 4%
Population Membrane Permeable-Phenotype (%) (Fibroblast; [4]): 0% and 8%
Population Mitochondria Different-Phenotype (%) (Fibroblast; [4]): 47% and 26%
Population Mitotic Cells (%) (Fibroblast; [4]): 34% and 56%
Population Normal (%) (Fibroblast; [4]): 96% and 95%
Population Pyknosed Nuclei (%) (Fibroblast; [4]): 20% and 21%
Population Tubulin-Different-Phenotype (%) (Fibroblast; [4]): 90% and 82%
Total Cell Count (Fibroblast; [4]): 159 and 110
Population Apoptotic (%) (Fibroblast; [5]): 87% and 70%
Population Fragmented Nuclei (%) (Fibroblast; [5]): 29% and 34%
Population Healthy Nuclei (%) (Fibroblast; [5]): 61% and 45%
Population Hoechst High Intensity Objects (%) (Fibroblast; [5]): 7% and 5%
Population Membrane Permeable-Phenotype (%) (Fibroblast; [5]): 0% and 10%
Population Mitochondria Different-Phenotype (%) (Fibroblast; [5]): 10%
Population Mitotic Cells (%) (Fibroblast; [5]): 12% and 29%
Population Normal (%) (Fibroblast; [5]): 92% and 94%
Population Pyknosed Nuclei (%) (Fibroblast; [5]): 8% and 19%
Population Tubulin-Different-Phenotype (%) (Fibroblast; [5]): 45% and 69%
Total Cell Count (Fibroblast; [5]): 99 and 91
Population Apoptotic (%) (Fibroblast; [6]): 60% and 77%
Population Fragmented Nuclei (%) (Fibroblast; [6]): 22% and 41%
Population Healthy Nuclei (%) (Fibroblast; [6]): 60% and 51%
Population Hoechst High Intensity Objects (%) (Fibroblast; [6]): 4% and 2%
Population Membrane Permeable-Phenotype (%) (Fibroblast; [6]): 0% and 3%
Population Mitotic Cells (%) (Fibroblast; [6]): 39% and 22%
Population Normal (%) (Fibroblast; [6]): 95% and 97%
Population Pyknosed Nuclei (%) (Fibroblast; [6]): 17% and 7%
Population Tubulin-Different-Phenotype (%) (Fibroblast; [6]): 92% and 75%
Total Cell Count (Fibroblast; [6]): 166 and 122
Population Apoptotic (%) (HEK-293T; [1]): 42% and 38%
Population Fragmented Nuclei (%) (HEK-293T; [1]): 6% and 7%
Population Healthy Nuclei (%) (HEK-293T; [1]): 79% and 75%
Population Hoechst High Intensity Objects (%) (HEK-293T; [1]): 7% and 5%
Population Membrane Permeable-Phenotype (%) (HEK-293T; [1]): 0%
Population Mitochondria Different-Phenotype (%) (HEK-293T; [1]): 51% and 58%
Population Mitotic Cells (%) (HEK-293T; [1]): 57% and 61%
Population Normal (%) (HEK-293T; [1]): 92% and 94%
Population Pyknosed Nuclei (%) (HEK-293T; [1]): 13% and 17%
Population Tubulin-Different-Phenotype (%) (HEK-293T; [1]): 36% and 29%
Total Cell Count (HEK-293T; [1]): 426 and 304
Population Apoptotic (%) (HEK-293T; [2]): 67% and 59%
Population Fragmented Nuclei (%) (HEK-293T; [2]): 4% and 6%
Population Healthy Nuclei (%) (HEK-293T; [2]): 77% and 71%
Population Hoechst High Intensity Objects (%) (HEK-293T; [2]): 13%
Population Membrane Permeable-Phenotype (%) (HEK-293T; [2]): 0%
Population Mitochondria Different-Phenotype (%) (HEK-293T; [2]): 90% and 95%
Population Mitotic Cells (%) (HEK-293T; [2]): 32% and 40%
Population Normal (%) (HEK-293T; [2]): 86%
Population Pyknosed Nuclei (%) (HEK-293T; [2]): 17% and 21%
Population Tubulin-Different-Phenotype (%) (HEK-293T; [2]): 62% and 63%
Total Cell Count (HEK-293T; [2]): 383 and 285
Population Apoptotic (%) (HEK-293T; [3]): 21% and 51%
Population Fragmented Nuclei (%) (HEK-293T; [3]): 7% and 5%
Population Healthy Nuclei (%) (HEK-293T; [3]): 80% and 86%
Population Hoechst High Intensity Objects (%) (HEK-293T; [3]): 4%
Population Membrane Permeable-Phenotype (%) (HEK-293T; [3]): 0%
Population Mitochondria Different-Phenotype (%) (HEK-293T; [3]): 30% and 43%
Population Mitotic Cells (%) (HEK-293T; [3]): 78% and 48%
Population Normal (%) (HEK-293T; [3]): 95%
Population Pyknosed Nuclei (%) (HEK-293T; [3]): 12% and 7%
Population Tubulin-Different-Phenotype (%) (HEK-293T; [3]): 24% and 16%
Total Cell Count (HEK-293T; [3]): 574 and 422
